Measured values from ChEMBL document CHEMBL3352206, “Discovery of substituted 4-aminoquinazolines as selective Toll-like receptor 4 ligands” (Bioorg Med Chem Lett, 2014).
Calls of active or inactive are those of the source. The calls are words filed in the database; no cut-off is given here.

Columns and labels:
[1] = biological target: Toll-like receptor 4 (Homo sapiens) (UniProt O00206); test: Activation of human TLR4 fransfectoma in HEK Blue cells at 0.5 uM relative to LPS; type: cell-based; conditions: HEK293
Sequence of Toll-like receptor 4 (Homo sapiens) (O00206 whole entry): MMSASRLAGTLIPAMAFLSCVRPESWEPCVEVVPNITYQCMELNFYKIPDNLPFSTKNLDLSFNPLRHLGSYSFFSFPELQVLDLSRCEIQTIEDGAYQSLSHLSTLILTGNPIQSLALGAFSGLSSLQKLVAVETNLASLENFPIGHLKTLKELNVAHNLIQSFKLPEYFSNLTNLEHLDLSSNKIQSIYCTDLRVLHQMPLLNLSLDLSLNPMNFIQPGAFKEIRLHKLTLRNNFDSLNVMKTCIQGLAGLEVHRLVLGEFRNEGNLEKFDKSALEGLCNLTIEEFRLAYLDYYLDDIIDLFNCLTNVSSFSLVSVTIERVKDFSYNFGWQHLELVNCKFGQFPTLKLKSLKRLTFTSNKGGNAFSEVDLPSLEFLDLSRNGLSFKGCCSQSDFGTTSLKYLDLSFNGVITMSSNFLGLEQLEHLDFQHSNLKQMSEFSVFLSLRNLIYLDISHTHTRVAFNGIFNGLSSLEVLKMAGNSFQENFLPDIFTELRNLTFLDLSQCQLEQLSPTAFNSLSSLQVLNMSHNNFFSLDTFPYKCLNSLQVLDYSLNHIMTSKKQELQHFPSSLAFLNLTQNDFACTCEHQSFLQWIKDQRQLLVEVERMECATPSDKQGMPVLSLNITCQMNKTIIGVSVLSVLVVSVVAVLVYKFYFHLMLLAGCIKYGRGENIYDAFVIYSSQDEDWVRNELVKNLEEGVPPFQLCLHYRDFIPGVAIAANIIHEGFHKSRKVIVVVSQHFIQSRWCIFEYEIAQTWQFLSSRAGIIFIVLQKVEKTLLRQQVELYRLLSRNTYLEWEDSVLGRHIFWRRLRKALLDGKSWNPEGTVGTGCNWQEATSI
In short: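 hTLR4 HEK Blue transfectoma cells incubated with compound at 0.5 μM for 20–22 h; SEAP read by QuantiBlue OD630. Values normalized to LPS (100 ng/mL) positive control set at 100.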

HepG2 = test: Cytotoxicity against human HepG2 cells at 10 uM by MTT assay; type: functional
In short: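 HepG2 viability by MTT at 10 μM compound; OD570–650 normalized to vehicle-treated cells in the same experiment.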

PBMC [2] = test: Induction of IL-8 level in human PBMC at 0.5 uM by ELISA relative to LPS; type: functional
In short: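 Primary human PBMC stimulated overnight with compound at 0.5 μM; IL-8 in supernatant by ELISA, normalized to LPS (100 ng/mL) set at 100.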

PBMC [3] = test: Induction of CD80 expression in CD11c+ HLA-DR+ population of human PBMC; type: functional, cell-based
In short: (§1)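 Human PBMC incubated overnight with compound at 5 μM; CD80 and CD83 measured by flow cytometry on gated CD11c+HLA-DR+ cells. Two independent experiments.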

L929 = test: Induction of type 1 IFN release in mouse L929-ISRE cells assessed as luciferase release at 10 uM; type: functional, cell-based
In short: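 Human PBMC incubated overnight with compound (10 μM), LPS (10 ng/mL) or vehicle; type I IFN in supernatant quantified as luciferase release from L929-ISRE reporter cells. Mean ± SEM of triplicates.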

BMDC [4] = test: Induction of IL-6 production in TLR4-deficient mouse BMDC at 10 uM by ELISA; type: functional
In short: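 BMDC from wild-type and TLR4-deficient mice stimulated with compound at 10 μM; IL-6 in culture supernatant by ELISA.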

BMDC [5] = test: Induction of CD40 expression in TLR4-deficient CD11c+ population of mouse BMDC; type: functional
In short: (§2)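 BMDC from wild-type or Tlr4−/− mice treated with compound or vehicle (0.5% DMSO); stained for CD11c plus CD40, CD80 or CD86. Marker expression assessed by flow cytometry on gated CD11c+ cells.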

[6] = biological target: Toll-like receptor 4/MD-2/CD14 (Mus musculus) (UniProt Q9QUK6+Q9JHF9+P10810); test: Activation of mouse TLR4/MD2 complex in mouse RAW264.7 cells assessed as induction of NFkappaB activation incubated for 18 hrs
BMDC [7] = test: Induction of CD86 expression in TLR4-deficient CD11c+ population of mouse BMDC; type: functional; in short: as §2
PBMC [8] = test: Induction of CD83 expression in CD11c+ HLA-DR+ population of human PBMC; type: functional, cell-based; in short: as §1
[9] = Cytotoxicity against mouse BMDC at 10 uM after 18 hrs incubation by MTT assay
In short: (§3)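 Human PBMC or mouse BMDC incubated 18 h with compound at 10 μM; viability by MTT assay, reported as percent.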

BMDC [10] = test: Induction of CD40 expression in wild type CD11c+ population of mouse BMDC; type: functional; in short: as §2
PBMC [11] = test: Cytotoxicity against human PBMC at 10 uM after 18 hrs incubation by MTT assay; type: cell-based; in short: as §3
[12] = biological target: T1, Toll-like receptor 4/MD-2 (Homo sapiens) (UniProt O00206+Q9Y6Y9); test: Activation of human TLR4/MD2 complex expressed in HEK293 Blue cells assessed as SEAP secretion at 10 uM after 20 to 24 hrs by SEAPorter assay
BMDC [13] = test: Induction of CD80 expression in wild type CD11c+ population of mouse BMDC; type: functional; in short: as §2
PBMC [14] = test: Induction of IL-8 level in human PBMC at < 1 uM by ELISA; type: functional, cell-based
In short: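 Mouse BMDC or human PBMC stimulated overnight with graded compound concentrations; IL-6 (mouse) or IL-8 (human) in supernatant by ELISA. Mean ± SEM of triplicates, two independent experiments.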

BMDC [15] = test: Induction of CD80 expression in TLR4-deficient CD11c+ population of mouse BMDC; type: functional; in short: as §2
PBMC [16] = test: Induction of IL-8 expression in human PBMC by ELISA in presence of polymyxin B; type: functional, cell-based
In short: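 Human PBMC incubated overnight with compound, alone or with polymyxin B (10 μg/mL); IL-8 in supernatant by ELISA. Mean ± SEM of triplicates, two independent experiments.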

[17] = biological target: T1, Toll-like receptor 4/MD-2 (Homo sapiens); test: Activation of human TLR4/MD2 complex expressed in HEK293 Blue cells coexpressing CD14 assessed as SEAP secretion at 10 uM after 20 to 24 hrs by SEAPorter assay; type: cell-based
BMDC [18] = test: Induction of CD86 expression in wild type CD11c+ population of mouse BMDC; type: functional; in short: as §2
[19] = biological target: Toll-like receptor 4 (Homo sapiens) (UniProt O00206); test: Activation of human TLR4 complex expressed in MD2-deficient HEK293 Blue cells coexpressing CD14 assessed as SEAP secretion at 10 uM after 20 to 24 hrs by SEAPorter assay; type: cell-based
[20] = biological target: T1, Toll-like receptor 4/MD-2 (Homo sapiens); test: Activation of human TLR4/MD2 complex in human THP1 cells assessed as induction of NFkappaB activation incubated for 18 hrs; type: cell-based; conditions: THP-1
In short: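 CellSensor THP-1 or RAW264.7 cells carrying an NF-κB-driven FRET β-lactamase reporter; graded compound concentrations for 18 h. NF-κB activation normalized to LPS (5 ng/mL) and expressed as percent activation.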

[21] = biological target: T1, Toll-like receptor 4/MD-2 (Homo sapiens); test: Activation of human TLR4/MD2 complex expressed in HEK293 Blue cells coexpressing CD14 assessed as SEAP secretion at 10 uM after 20 to 24 hrs by SEAPorter assay in presence of Rhodobacter sphaeroides LPS; type: cell-based
In short: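 hTLR4/MD-2/CD14 transfectoma cells given 10 μM compound or 10 ng/mL LPS, with or without the TLR4 antagonist LPS-RS (Rhodobacter sphaeroides LPS; 12, 111, 1000 ng/mL). TLR4/NF-κB activation read as SEAP in supernatant. One-way ANOVA with Dunnett's test versus vehicle.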

Activity [1] | Compound | Activity (HepG2) | Activity (PBMC [2]) | other results
73.9% | CCOC(=O)c1nc(Nc2cc(Oc3ccccc3Cl)cc([N+](=O)[O-])c2)c2ccccc2n1 | 107.4% |  | 
0.6% | CCOC(=O)c1nc(Nc2cc(Oc3c(C)cccc3C)cc([N+](=O)[O-])c2)c2ccccc2n1 | 106.3% | 0% | 
79% | CCOC(=O)c1nc(Nc2cc(Oc3ccccc3Br)cc([N+](=O)[O-])c2)c2ccccc2n1 | 90.8% |  | 
65.5% | CCOC(=O)c1nc(Nc2cc(Oc3ccccc3I)cc([N+](=O)[O-])c2)c2ccccc2n1 | 93.8% |  | 
14.5% | CCOC(=O)c1nc(Nc2cc(Oc3cccc(C)c3)cc([N+](=O)[O-])c2)c2ccccc2n1 | 109.9% | 5.8% | 
45.5% | CCOC(=O)c1nc(Nc2cc(Oc3ccccc3C)cc([N+](=O)[O-])c2)c2ccccc2n1 | 96.7% |  | 
0.5% | CCOC(=O)c1nc(Nc2cc(Oc3ccc(C)cc3)cc([N+](=O)[O-])c2)c2ccccc2n1 | 108.8% | 0.4% | 

The next lines start with the molecule.

Compound | Activity [1] | Activity (HepG2) | Activity (PBMC [2]) | other results
NC(=O)c1nc(Nc2cc(Oc3ccccc3)cc([N+](=O)[O-])c2)c2ccccc2n1 | 0% | 78.4% | 0.3% | 
O=C(O)c1nc(Nc2cc(Oc3ccccc3)cc([N+](=O)[O-])c2)c2ccccc2n1 | 0.6% | 84.5% | 0.5% | 
CCOC(=O)c1nc(Nc2cc(Oc3ccc4ccccc4c3)cc([N+](=O)[O-])c2)c2ccccc2n1 | 0.8% | 111.4% | 0% | 
CC(C)OC(=O)c1nc(Nc2cc(Oc3ccccc3)cc([N+](=O)[O-])c2)c2ccccc2n1 | 7.4% | 65.6% | 2.1% | 
CCOC(=O)c1nc(Nc2cc(Oc3ccccc3)cc([N+](=O)[O-])c2)c2ccccc2n1 | 49.1% | 93.5% |  | Activity (PBMC [3]): Active; Activity (L929): Active; Activity (BMDC [4]): inactive; Activity (BMDC [5]): inactive; Activity [6]: Active; Activity (BMDC [7]): inactive; Activity (PBMC [8]): Active; Activity [9]: 117%; Activity (BMDC [10]): Active; Activity (PBMC [11]): 112%; Activity [12]: inactive; Activity (BMDC [13]): Active; Activity (PBMC [14]): Active; Activity (BMDC [15]): inactive; Activity (PBMC [16]): Active; Activity [17]: Active; Activity (BMDC [18]): Active; Activity [19]: inactive; Activity [20]: Active; Activity [21]: inactive
COC(=O)c1nc(Nc2cc(Oc3ccccc3)cc([N+](=O)[O-])c2)c2ccccc2n1 | 0.4% | 116.4% | 0.2% | 
O=C(O)c1nc(Nc2cc(Oc3ccccc3Br)cc([N+](=O)[O-])c2)c2ccccc2n1 | 1.6% | 96.3% | 0% | 
CCOC(=O)c1nc(Nc2cc(Oc3ccccc3CC)cc([N+](=O)[O-])c2)c2ccccc2n1 | 4.2% | 98.9% | 3.2% | 
Nc1cc(Nc2nc(C(=O)O)nc3ccccc23)cc(Oc2ccccc2)c1 | 1.1% | 105% | 0.3% | 
CCNC(=O)c1nc(Nc2cc(Oc3ccccc3)cc([N+](=O)[O-])c2)c2ccccc2n1 | 2.2% | 107.4% | 1.5% | 
CC(C)CCOC(=O)c1nc(Nc2cc(Oc3ccccc3)cc([N+](=O)[O-])c2)c2ccccc2n1 | 8.4% | 63.4% | 2.2% | 
CCOC(=O)c1nc(Nc2cc(N)cc(Oc3ccccc3)c2)c2ccccc2n1 | 0.6% | 106.1% | 0.3% | 
CC(C)OC(=O)c1nc(Nc2cc(Oc3ccccc3Br)cc([N+](=O)[O-])c2)c2ccccc2n1 | 67.8% | 106.5% |  | 
CCOC(=O)c1nc(Nc2cc(Oc3ccccc3C(F)(F)F)cc([N+](=O)[O-])c2)c2ccccc2n1 | 58.7% | 67.1% |  | 
